One substance from publication PMC5600292 (Biochimica et biophysica acta, 2017) can be followed below.

Holding throughout (assay type): biochemical
Assay [1] deals with human recombinant thrombin wild-type (WT) (Homo sapiens, UniProt P00734). Description: HPLC-based kinetic assay of thrombin-catalyzed hydrolysis of FXIII. The following applies: WT IIa, pH 7.4, 25 °C, average of at least three independent experiments ± SEM. The essentials: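 Recombinant human thrombin hydrolysed acetylated, amidated FXIII (28–41) activation peptides with V, L, F, W or Y at position 34 (final 75–2500 µM). Reactions ran at 25 °C in 50 mM H3PO4, 100 mM NaCl, 0.1% PEG, pH 7.4, with 6 nM–1 µM thrombin, and kept <17% hydrolysis in 30 min. Timed aliquots were quenched with 12.5% H3PO4. The (28–37) product was quantified by C18 RP-HPLC against calibration curves, giving initial velocities. These were fit to V = Vmax/(1 + Km/[S]), and kcat came from thrombin concentration. Runs were in triplicate.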

Assay [2] addresses human recombinant thrombin L99A (Homo sapiens, UniProt P00734, L459A). Description: HPLC-based kinetic assay of FXIII AP hydrolysis, L99A thrombin. A digest of the protocol:
(§1)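 Synthetic Ac-/-NH2 FXIII (28–41) AP peptides (V34, L34, F34, W34, Y34) were used at 75–2500 µM final in 50 mM H3PO4, 100 mM NaCl, 0.1% PEG, pH 7.4, 25 °C. Recombinant human thrombin (6 nM–1 µM) started the reaction; aliquots were quenched with 12.5% H3PO4, keeping hydrolysis below 17% in 30 min. The (28–37) product was quantified by RP-HPLC against calibration curves. Initial velocities were fitted to V = Vmax/(1+Km/[S]), kcat taken from thrombin concentration, in triplicate.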

The target of assay [3] is human recombinant thrombin I174A (Homo sapiens, UniProt P00734, I542A). Description: HPLC-based kinetic assay of FXIII AP hydrolysis, I174A thrombin. The essentials:
as §1

Assay [4] has as its target human recombinant thrombin W215A (Homo sapiens, UniProt P00734, W590A). As to the kind of experiment: HPLC-based kinetic assay of FXIII AP hydrolysis, W215A thrombin. The essentials:
as §1

Assay [5] concerns the target human recombinant thrombin W60dA (Homo sapiens, UniProt P00734, W413A). Description: HPLC-based kinetic assay of FXIII AP hydrolysis, W60dA thrombin. The following applies: W60dA IIa, pH 7.4, 25 °C, average of at least three independent experiments ± SEM. A digest of the protocol:
as §1

The target in assay [6] is human recombinant thrombin W215A/E217A (WE) (Homo sapiens, UniProt P00734, E592A/W590A). Description: HPLC-based kinetic assay of FXIII AP hydrolysis, W215A/E217A. A digest of the protocol: as §1
[7] abbreviates: L99A IIa, HPLC assay, pH 7.4, 25 °C, average of at least three independent experiments ± SEM, SEM.
Setting [8] is: I174A IIa, HPLC assay, pH 7.4, 25 °C, average of at least three independent experiments ± SEM, SEM.
Setting [9] is: W215A IIa, HPLC assay, pH 7.4, 25 °C, average of at least three independent experiments ± SEM, SEM.
Setting [10] is: WE (W215A/E217A) IIa, HPLC assay, pH 7.4, 25 °C, average of at least three independent experiments ± SEM, SEM.

What is called kcat/Km is the turnover number divided by the Michaelis constant. As a reminder, the Km is the substrate concentration at which the rate is half of its maximum. Broadly, the kcat is the number of substrate molecules converted per active site and unit of time at saturation. Take “Ac-TVELQGWVPRGVNL-NH2 [FXIII (28–41) W34 AP]”: the kcat/Km turned out to be 0.012 ± 0.0012 µM⁻¹ s⁻¹ in assay [1]; 0.0032 ± 0.00049 µM⁻¹ s⁻¹ in assay [2] (L99A IIa, HPLC assay, pH 7.4, 25 °C, average of at least three independent experiments ± SEM); 0.054 ± 0.0055 µM⁻¹ s⁻¹ in assay [3] (I174A IIa, HPLC assay, pH 7.4, 25 °C, average of at least three independent experiments ± SEM); 0.0056 ± 0.00034 µM⁻¹ s⁻¹ in assay [4] (W215A IIa, HPLC assay, pH 7.4, 25 °C, average of at least three independent experiments ± SEM); 0.0012 ± 0.00012 µM⁻¹ s⁻¹ in assay [5]; 0.00027 ± 3.5e-05 µM⁻¹ s⁻¹ in assay [6] (WE (W215A/E217A) IIa, HPLC assay, pH 7.4, 25 °C, average of at least three independent experiments ± SEM). Moreover, the Km in assay [1] (SEM) amounted to 637 ± 56 µM; in assay [2] (setting [7]), 719 ± 97 µM; in assay [3] (setting [8]), 256 ± 24 µM; in assay [4] (setting [9]) it was 1.03 ± 0.057 mM; in assay [5] (SEM), 976 ± 89 µM; in assay [6] (setting [10]) it was 1.28 ± 0.161 mM. In addition, the catalytic constant (kcat) came out at 7.62 ± 0.3 s⁻¹ in assay [1] (SEM); 2.3 ± 0.17 s⁻¹ in assay [2] (setting [7]); 13.9 ± 0.52 s⁻¹ in assay [3] (setting [8]); 5.76 ± 0.14 s⁻¹ in assay [4] (setting [9]); 1.21 ± 0.05 s⁻¹ in assay [5] (SEM); 0.35 ± 0.03 s⁻¹ in assay [6] (setting [10]). In addition, the “fold decrease in kcat relative to WT thrombin” value in assay [2] (L99A thrombin, current work) is 3 fold. For the same substance, in assay [3] (I174A thrombin, current work), the “fold increase in kcat relative to WT thrombin” value is 2 fold. Besides, in assay [3] (I174A thrombin, current work), the “fold increase in kcat/Km relative to WT thrombin” value stood at 4.5 fold. Further, the “fold decrease in Km over WT thrombin” value in assay [4] (W215A thrombin, current work) turned out to be 2 fold; in assay [6] (WE thrombin, current work), 2 fold.
